In ChEMBL document CHEMBL1157183, “Synthesis and discovery of a novel pyrazole derivative as an inhibitor of apoptosis through modulating integrin beta4, ROS, and p53 levels in vascular endothelial cells” (2008):
Activity calls are given as the source filed them. The rule behind the calls is not given here.

Assays:
HUVEC [1] = assay: Decrease in integrin beta4 level in HUVEC cells at 25 uM after 12 hrs in absence of serum and FGF2; assay type: functional, Homo sapiens
Method in brief: (§1)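 HUVECs, passages 10–20, grown to sub-confluence, washed and switched to basal M199 without FBS and FGF-2; 25 µM in DMSO for 12, 24 or 48 h. Comparators were cells kept in M199 with 20% FBS plus 70 ng/mL FGF-2 and cells in basal medium alone. Immunofluorescence used rabbit anti-human integrin β4 and FITC-IgG secondary, read by laser scanning confocal microscopy as relative fluorescence intensity; n = 3.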

HUVEC [2] = assay: Induction of apoptosis in HUVEC cells at 100 uM by MTT assay; assay type: functional, cell-based; conditions: Homo sapiens
Method in brief: (§2)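 Sub-confluent HUVECs, passages 10–20, were washed and cultured in M199 without serum and FGF-2. They were treated at 5, 10, 20, 25, 50 and 100 µM (DMSO vehicle at a non-toxic final level). Viability was measured by MTT at 24 and 48 h against deprived control and full-medium normal cells; n = 3.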

HUVEC [3] = assay: Induction of apoptosis in HUVEC cells at 50 uM by MTT assay; assay type: functional, cell-based; conditions: Homo sapiens; method in brief: as §2
HUVEC [4] = assay: Decrease in serum and FGF2 deprivation-induced intracellular ROS level in HUVEC cells; assay type: functional, cell-based; conditions: Homo sapiens
Method in brief: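 Intracellular ROS measured with the DCHF probe, which oxidises to fluorescent DCF. Cells were HUVECs in basal M199 lacking serum and FGF-2, exposed to 25 µM for 12, 24 and 48 h. Fluorescence was imaged by laser scanning confocal microscopy and expressed as relative DCF intensity per cell in the scanned area; n = 3.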

HUVEC [5] = assay: Reduction of serum and FGF2 deprivation-induced apoptosis in HUVEC cells at 25 uM after 24 hrs; assay type: functional, Homo sapiens; set-up: scale not given: the % may be the effect or the level left
Method in brief: (§3)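 TUNEL staining was done on HUVECs deprived of serum and FGF-2 (basal M199) and treated with 25 µM for 24 h. Apoptotic cells were quantified as a percentage from fluorescent micrographs, relative to deprived control and to cells in M199 with 20% FBS plus 70 ng/mL FGF-2.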

HUVEC [6] = assay: Suppression of apoptosis in HUVEC cells at 25 uM by MTT assay; assay type: functional, cell-based; conditions: Homo sapiens; method in brief: as §2
HUVEC [7] = assay: Decrease in integrin beta4 level in HUVEC cells at 25 uM after 24 hrs in absence of serum and FGF2; assay type: functional, Homo sapiens; method in brief: as §1
HUVEC [8] = assay: Inhibition of DNA fragmentation in HUVEC cells at 25 uM after 24 hrs by TUNEL assay; assay type: functional, cell-based; conditions: Homo sapiens; method in brief: as §3
HUVEC [9] = assay: Inhibition of nuclear DNA condensation in HUVEC cells at 25 uM after 24 hrs by acridine orange staining assay; assay type: functional, cell-based; conditions: Homo sapiens
Method in brief: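 Serum/FGF-2-deprived HUVECs were treated with 25 µM for 24 h, then stained with acridine orange for 5 min. Nuclear condensation and fragmentation were examined by laser scanning confocal microscopy.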

HUVEC [10] = assay: Decrease in integrin beta4 level in HUVEC cells at 25 uM after 48 hrs in absence of serum and FGF2; assay type: functional, Homo sapiens; method in brief: as §1
HUVEC [11] = assay: Increase in cell viability of HUVEC cells at 25 uM; assay type: functional, cell-based; conditions: Homo sapiens; method in brief: as §2
HUVEC [12] = assay: Decrease in serum and FGF2 deprivation-induced p53 level in HUVEC cells; assay type: functional, cell-based; conditions: Homo sapiens
Method in brief: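 Serum/FGF-2-deprived HUVECs (basal M199) received 25 µM for 12, 24 and 48 h. Comparators were cells in M199 with 20% FBS and 70 ng/mL FGF-2 and untreated deprived cells. p53 was detected by immunofluorescence with rabbit anti-human p53 and FITC-IgG secondary, semiquantified as relative intensity by confocal microscopy; n = 3.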

Q: For `CCOC(=O)c1c(-c2ccccc2Cl)nn(-c2ccccc2)c1C`, which Flu intensity (HUVEC [1]) is on record?
A: 6.307

Q: What about the Activity (HUVEC [2]) of the same compound?
A: Active

Q: And the Activity (HUVEC [3])?
A: Active

Q: What about the Activity (HUVEC [4]) of the same compound?
A: Active

Q: What about the Activity (HUVEC [5]) of the same compound?
A: 19.16%

Q: And the Activity (HUVEC [6])?
A: Active

Q: What about the Flu intensity (HUVEC [7]) of the same compound?
A: 9.083

Q: What about the Activity (HUVEC [8]) of the same compound?
A: Active

Q: What about the Activity (HUVEC [9]) of the same compound?
A: Active

Q: And the Flu intensity (HUVEC [10])?
A: 13.14

Q: What about the Activity (HUVEC [11]) of the same compound?
A: Active

Q: What about the Activity (HUVEC [12]) of the same compound?
A: Active
